The list is not random: actives were taken first. Their share in the collection is about 1.7%.
CSN inh: blocks human CSN-mediated cullin deneddylation | AID 651999 | 0.38% of 360,000 active | Purified CSN, SCF-Nedd8-OG deneddylation, fluorescence polarization | Q92905 | inhibition, % at 12.5 µM;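 active means pattern-corrected inhibition above about 35%, with an unprinted fluorescence ratio check between 0.5 and 1.5, limit read from the data, passing the limit was not always enough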
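assay system = purified human Csn5 enzyme expressed in HEK293T cells | amount = 0.24 nM enzyme | buffer or medium = Tris/NaCl/DTT buffer, pH 7.5 | reagent = 10 nM SCFSkp2-Nedd8OG | compound = one concentration, 12.5 µM, 0.25% DMSO | times = 90 min reaction at room temperature | signal = FP | read-out basis = % inhibition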
TPT1 inhibitor: blocks Candida albicans tRNA 2'-phosphotransferase. recombinant caTPT1, FP RNA substrate dephosphorylation. inhibition, % at 5 µM. 0.81% of 300,000 active;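 active means inhibition above the mean of all tested compounds plus 3 SD, set per screening campaign, cut at about 24% in these data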
HNF4A DNA FP: change in binding of human HNF4 alpha to DNA | AID 1224865 | HNF4a-FITC DNA binding, fluorescence polarization, 1 h | P41235 | activity change, % at 10 µM | 0.3% of 360,000 active; in the data active means activity change above about 30%, passing the limit was not always enough
Target sequence (P41235 whole entry, looked up): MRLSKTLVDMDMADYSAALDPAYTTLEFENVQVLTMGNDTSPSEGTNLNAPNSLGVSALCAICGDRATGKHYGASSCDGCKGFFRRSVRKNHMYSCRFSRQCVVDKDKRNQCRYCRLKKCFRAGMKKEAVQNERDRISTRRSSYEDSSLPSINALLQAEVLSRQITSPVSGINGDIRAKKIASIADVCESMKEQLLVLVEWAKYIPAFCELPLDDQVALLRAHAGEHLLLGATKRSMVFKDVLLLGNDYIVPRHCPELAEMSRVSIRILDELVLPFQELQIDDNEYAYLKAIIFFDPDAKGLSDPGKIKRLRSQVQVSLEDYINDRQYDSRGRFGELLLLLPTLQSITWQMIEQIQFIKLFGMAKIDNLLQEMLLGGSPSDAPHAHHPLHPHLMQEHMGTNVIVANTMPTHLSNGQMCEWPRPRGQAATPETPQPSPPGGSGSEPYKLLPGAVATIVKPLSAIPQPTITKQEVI
IDE act: activators of human insulin-degrading enzyme in cells. 0.073% of 340,000 active. activation, % at 5.96 µM. HEK cells, FAbeta-B cleavage, fluorescence polarization; 0% vehicle, 100% cell-free pure enzyme wells. P14735;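 active means activation above the mean of all tested compounds plus 3 SD, set per screening campaign, cut at about 17% in these data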
IDE inh: cellular human IDE inhibition; P14735; inhibition, % at 5.59 µM; HEK cells, FAbetaB cleavage, fluorescence polarization; 0.41% of 320,000 active; AID 434962;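 active means percent inhibition above the average of all tested compounds plus 3 SD, set per screening campaign, cut at about 16% in these data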;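 further: IDE supplied by intact live HEK cells; FP after avidin binding of uncleaved biotin substrate so inhibition keeps polarization high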
Rpn11 block: blocks the human proteasome subunit Rpn11 | calls only at 20 µM | O00487 | human 26S proteasome, Ub4-pepOG fluorescence polarization; 20S core pre-blocked with epoxomicin | 0.59% of 360,000 active;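 active means inhibition at 20 µM, scaled to each plate's controls, above about 33%, limit read from the data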
Hits are given with their value; . = inactive; / = not tested or not shown; + = active, no number.

SMILES | CSN inh | TPT1 inhibitor | HNF4A DNA FP | IDE act | IDE inh | Rpn11 block
CC1(C)Cc2c(ccc3ccccc23)/C(=C/C#N)N1 | . | . | . | . | . | .
COc1cc2ccccc2cc1C(=O)Nc1ccc(Cl)cn1 | . | . | . | . | . | .
O=C(COc1ccc([N+](=O)[O-])cc1)NC(C(=O)O)C(O)c1cccc([N+](=O)[O-])c1 (configuration not stated) | 53 | . | . | . | . | .
Cc1ccc(C(=O)Cn2nnc3ccccc32)cc1C | . | . | . | . | . | .
Cc1ccc(S(=O)(=O)c2ccccc2)cc1S | / | . | / | / | 26 | /
Cc1ccc(C)c2[nH]c(=O)c(CCNC(=O)c3ccco3)cc12 | . | . | . | . | . | .
COc1ccc(N=Nc2nc3ccc(Br)cc3n2C)cc1 | . | . | . | 27.5 | . | .
CCc1ccc(N=C2NC(=O)/C(=C/c3cc(OC)c(OC)c(OC)c3)S2)cc1 | . | . | . | . | . | .
CCCC(=O)Oc1ccc2c(C)cc(=O)oc2c1 | . | . | . | . | . | .
Cc1ccc(-n2c(SCC(=O)Nc3cccc(S(=O)(=O)NC4=NCCCCC4)c3)nc3ccccc3c2=O)cc1 | . | . | . | . | . | .
Cc1ccc(N=Nc2c(O)ccc3n[nH]nc23)cc1 | . | / | . | 54.6 | / | .
COc1ccc(C2C(C#N)=C(N)Oc3cc4c(cc32)OCO4)cc1 (configuration not stated) | . | . | . | . | . | .
CCOC(=O)C(Cc1ccccc1)NC(=O)Cn1nnc(-c2ccccc2)n1 (configuration not stated) | . | . | 39 | . | . | .
O=C(CSc1nc2c(cnn2-c2ccccc2)c(=O)[nH]1)c1ccc(Cl)cc1 | 88.4 | . | . | . | . | .
O=C(O)COc1ccccc1/C=N/NC(=O)CSc1nc2ccccc2n1Cc1ccccc1 | . | . | . | . | . | .
CC(=O)Nc1cccc(NC(=S)Nc2cccc(Cl)c2Cl)c1 | . | . | . | . | . | .
CC(=O)Oc1ccccc1/C=C/c1nc2ccccc2c(=O)o1 | . | . | . | . | . | .
CCN(CC)C(=O)c1sc2nc(-c3cccs3)cc(-c3ccc(Cl)cc3)c2c1N | . | . | . | . | . | +
O=C(Nc1ccc(Cl)cc1)Nc1ccccc1CC[N+](=O)[O-] | . | . | . | . | . | .
CCOC(=O)c1cc2c(=O)n3ccccc3nc2n(Cc2ccc(Cl)cc2)c1=N | 42 | / | . | . | / | /
O=C(N/N=C/c1ccc([N+](=O)[O-])o1)c1cc2ccccc2o1 | . | . | . | . | . | .
CC(=O)C1=C(C)NC(SCC(=O)c2cc(Cl)ccc2Cl)=C(C#N)C1c1ccco1 (configuration not stated) | . | . | . | . | . | +
C#CCOCCOCCOCCNc1nc(N2CCN(C(=O)CCCCCCCCCCNC(=O)[C@@H](CCSC)n3cc(CCO)nn3)CC2)nc(N2CCN(C(=O)CCCCCCCCCCNC(=O)[C@H](CO)n3cc(CCCCCN)nn3)CC2)n1 | . | . | . | 29 | . | .
C=C(C)c1cccc(C(C)(C)NC(=O)Nc2nncs2)c1 | . | . | . | . | . | .
CC(=O)Nc1ccc(S(=O)(=O)NCCc2ccccn2)cc1 | . | . | . | 18 | . | /
SMILES | CSN inh | TPT1 inhibitor | HNF4A DNA FP | IDE act | IDE inh | Rpn11 block
O=C(CS)Nc1ccc2ccccc2c1 | . | . | . | . | 17 | .
Cc1[nH]c(=O)[nH]c(=O)c1N(C)C | . | . | . | . | . | .
COc1ccc(N2C(=O)[C@@H]3[C@H](C2=O)[C@H]2c4ccccc4C=CN2[C@@H]3C(=O)Nc2ccccc2)cc1 | . | 102 | . | . | . | /
O=C(NC(=S)Nc1ccc(-c2ccc(CO)o2)cc1)c1cccs1 | 39.9 | . | . | / | . | .
Cc1cc2c(cc1C)NC(CC(=O)NCc1ccccc1)C(=O)N2 (configuration not stated) | . | . | . | . | . | +
COc1ccc(C(=O)/C=C2/Sc3cc4c(cc3N2C)OCO4)cc1 | . | . | . | . | . | .
Cc1ccc(Cc2c(-c3cccc(Cl)c3)nc3ccc(Cl)cn23)cc1 | 39 | / | . | / | / | .
COc1ccc(NC(=O)COC(=O)/C=C/c2ccc(OC)c(S(=O)(=O)N3CCOCC3)c2)cc1 | . | . | . | . | . | .
CCOc1cc(CNc2ccc(O)cc2)ccc1OCc1ccc(Cl)cc1Cl | 44 | . | . | . | . | .
CCCCc1ccc(-c2csc(/C(C#N)=C/c3ccco3)n2)cc1 | . | . | . | . | . | .
COc1cc(CNC2CCCC2)cc(OC)c1OC | . | . | . | 18 | . | .
COc1ccc(Cn2c(SCc3ccccc3C)nc3cc(OC)c(OC)cc3c2=N)cc1 | . | . | . | 22.1 | . | .
O=C(N/N=C/c1cccnc1)c1cc2c(ccc3ccccc32)o1 | 55.2 | . | . | . | . | .
CCCCN(C)CC(O)Cn1cc(/C=C/C(=O)c2ccc(OCC)cc2)c2ccccc21 (configuration not stated) | / | . | / | / | . | /
Cc1cc(C)n2nc(N)c(N=Nc3ccccc3)c2n1 | . | . | . | . | . | .
Cc1ccccc1NS(=O)(=O)c1cccc2nonc12 | . | . | . | . | . | .
Cc1ccc(CNC(=O)c2cccc3c2C(=O)c2ccc(N4CCCCC4)cc2S3(=O)=O)cc1 | . | / | 37.7 | . | . | /
Cc1onc(-c2ccccc2)c1C(=O)N1CCC(C)(C(=O)NS(=O)(=O)C2CC2)C1 (configuration not stated) | . | / | . | / | / | .
Cc1ccc2c(c1)c1c(n2CC(O)CNC2CCCC2)CCCC1 (configuration not stated) | . | . | . | 18 | . | .
COc1cc(CNc2ncc(-c3ccc(Cl)cc3)n2C)cc(OC)c1OC | . | . | . | . | . | .
CC(C)CN1CCC(=O)N([C@H](CO)c2ccccc2)CC1 | / | . | / | 37 | . | /
O=C(NN=Cc1c(O)ccc2ccccc12)c1ccncc1 | . | / | . | . | / | /
COc1ccc(CCNC(=O)CC2Nc3cc(C)c(C)cc3NC2=O)cc1OC (configuration not stated) | . | . | . | . | . | .
CC1CC1c1ccc(/C=C(\C#N)C(=O)Nc2ccc(Cl)cc2)o1 (configuration not stated) | . | . | . | . | . | .
CC(C)c1nnc(NC(=O)c2cccc(-n3cnnn3)c2)s1 | . | . | . | . | . | .
COc1ccccc1C(C)NC(=O)CN(C)CC(=O)Nc1c(C)cccc1C (configuration not stated) | . | / | . | . | . | .
CC1O[C@@H](OC2C(O)C(O)C(CO)O[C@H]2OC2C[C@]3(C)C(CC(O)C4[C@@H]([C@]5(C)CC[C@@H](C(C)(C)O)O5)CC[C@]43C)[C@@]3(C)CCC(O)C(C)(C)C23)C(O)C(O)C1O (some centres not stated) | . | / | . | 21.4 | . | .
O=C(O)c1cccc2c1C(=O)c1ccc(Cl)cc1S2(=O)=O | . | / | . | . | . | .
CC1CCN(c2nc3c(c(=O)n(C)c(=O)n3C)n2CCSc2ncccn2)CC1 | . | . | . | . | . | .
